NR2E3 ag-1 – agonists of human nuclear receptor NR2E3 | 320,000 compounds, 0.12% hits | inhibition of corepressor binding, % at 4.78 µM | AID 2300 | GST-NR2E3/biotin-RetCOR TR-FRET, 1536-well;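 active = percent inhibition above the cutoff of mean plus 3 SD of all tested compounds, set per screening campaign, cut at about 20% in these data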;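 note: 0% = DMSO wells and 100% = biotin wells as full block of FRET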
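Format: 1536-well format; test system: GST-NR2E3 and biotin-RetCOR proteins; read-out basis: percent inhibition of TR-FRET ratio; timing: 5 h incubation at 4 °C; detection: time-resolved FRET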
PG9 Ab binder – PG9 antibody binding by small molecule; TR-FRET gp120-PG9 antibody binding; inhibition, % at 6.7 µM; 360,000 compounds, 0.43% hits; in the data active = inhibition above about 8.5%
Neddylation inh – inhibitors of human cullin neddylation; P61081+Q13564; TR-FRET cullin neddylation, biochemical; calls only at 25 µM; 360,000 compounds, 0.58% hits; in the data active = inhibition above about 36%
NR2E3 ag-2 – agonists of human NR2E3 nuclear receptor. Q9Y5X4. CHO-S Gal4-NCOR/VP16-NR2E3 two-hybrid, luciferase. inhibition of corepressor binding, % at 3.98 µM. 360,000 compounds, 0.35% hits. AID 602229;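 active = inhibition above the mean of all tested compounds plus 3 SD, cut at about 70% in these data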;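 note: 0% = DMSO with NR2E3 transfected cells and 100% = cells lacking NR2E3 construct; higher means lower luciferase signal from less NR2E3 corepressor binding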
Rev-erbA mod – modulates human Rev-erb alpha binding to DNA. Rev-erbα–FITC-DNA binding, fluorescence polarization, 90 min. activity, % at 10 µM. 370,000 compounds, 0.79% hits. AID 1259318;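 active = activity above about 14%, limit read from the data; passing the limit was not always enough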;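 note: 0% = DMSO wells with 35 nM protein and 100% = DMSO wells with 750 nM protein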
NR2E3 ag conf – confirmation of human NR2E3 agonists; CHO-S mammalian two-hybrid NR2E3-NCOR, luciferase luminescence; 2,300 compounds, 51% hits; inhibition, % at 3.98 µM; shares compounds with NR2E3 ag-2;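 active = average inhibition above a cutoff equal to the mean inhibition of all tested compounds plus one SD, cut at about 70% in these data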;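 note: 0% = DMSO in NR2E3 cells and 100% = DMSO in cells lacking NR2E3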
GAL4-VP16 luc – counter-screen for NR2E3 agonists: GAL4-VP16 reporter inhibitors; inhibition, % at 3.98 µM; 2,300 compounds, 29% hits; shares compounds with NR2E3 ag-2; AID 624379; CHO-S GAL4-VP16 luciferase reporter, luminescence;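 active = mean inhibition above a cutoff equal to the average over all tested compounds plus one standard deviation, cut at about 70% in these data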;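 note: luciferase from a UAS reporter driven by GAL4-VP16 transactivation; 0% = DMSO with VP16-transfected cells and 100% = DMSO with cells lacking VP16; higher means less reporter light so more repression of VP16 activity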
* = called active by the depositor. This is a sample that favours compounds with a hit; in the whole collection about 2% have one here.

How did Fc1ccc2[nH]c3c(N4CCc5ccccc5C4)ncnc3c2c1 do in these assays?
NR2E3 ag-1: -4; PG9 Ab binder: 0; Neddylation inh: active; NR2E3 ag-2: 73*; Rev-erbA mod: -8; NR2E3 ag conf: 94*; GAL4-VP16 luc: 87*

How did COc1ccc(NC(=O)C2Cc3c(-c4ccc(NC(C)=O)cc4)ccnc3O2)cc1OC (centres undefined) do in these assays?
PG9 Ab binder: -1; Neddylation inh: inactive; NR2E3 ag-2: 1; Rev-erbA mod: 3

How did CCCC(=O)N1CCN(c2ccc(NC(=O)c3cc4ccccc4o3)cc2Cl)CC1 do in these assays?
NR2E3 ag-1: 2; PG9 Ab binder: 1; Neddylation inh: inactive; NR2E3 ag-2: 51; Rev-erbA mod: 4; NR2E3 ag conf: 40; GAL4-VP16 luc: 26

What do the screens show for `Cc1cc(SCC(=O)N2CCCC2=O)nc2c(C)cccc12`?
NR2E3 ag-1: -4; PG9 Ab binder: 1; Neddylation inh: inactive; NR2E3 ag-2: -2; Rev-erbA mod: 0

Results for CCOC(=O)Cn1nc(/C=C/c2ccc(OC)cc2)ccc1=O ?
NR2E3 ag-1: 1; PG9 Ab binder: -3; Neddylation inh: inactive; NR2E3 ag-2: -27; Rev-erbA mod: -6

What do the screens show for `COc1ccc(CCNc2nc(C)nc3c2oc2ccccc23)cc1OC`?
NR2E3 ag-1: 1; PG9 Ab binder: 0; Neddylation inh: inactive; NR2E3 ag-2: 73*; Rev-erbA mod: -1; NR2E3 ag conf: 90*; GAL4-VP16 luc: 73*

What do the screens show for `Cc1cc(=O)[nH]c(SCC(=O)Nc2ccc(Br)cc2)c1C#N`?
NR2E3 ag-1: -3; PG9 Ab binder: 1; Neddylation inh: inactive; NR2E3 ag-2: 78*; Rev-erbA mod: 2; NR2E3 ag conf: 98*; GAL4-VP16 luc: 90*

What do the screens show for `Cc1occc1C(=O)N1CCN(c2ccc(Cl)c(Cl)c2)CC1`?
NR2E3 ag-1: 4; PG9 Ab binder: 1; Neddylation inh: inactive; NR2E3 ag-2: 54; Rev-erbA mod: 1; NR2E3 ag conf: 81*; GAL4-VP16 luc: 58

Results for Cc1cc(C)c(NC(=O)CNC(=O)c2cc(C3CC3)nc3c2cnn3C(C)C)c(C)c1 ?
PG9 Ab binder: 0; NR2E3 ag-2: 13; Rev-erbA mod: 1

What do the screens show for `CCCN1CCCCC(NC(=O)c2c(F)cccc2F)C1=O` (centres undefined)?
PG9 Ab binder: -1; Rev-erbA mod: -3

Results for NC(=O)c1ccc(N2CCN(S(=O)(=O)c3ccccc3)CC2)c([N+](=O)[O-])c1 ?
NR2E3 ag-1: 2; PG9 Ab binder: 0; Neddylation inh: inactive; NR2E3 ag-2: 74*; Rev-erbA mod: 0; NR2E3 ag conf: 87*; GAL4-VP16 luc: 69

What do the screens show for `CCOc1ccc(-n2nc3c(=O)[nH]nc(C)c3c2C)cc1`?
NR2E3 ag-1: 0; PG9 Ab binder: 1; Neddylation inh: inactive; NR2E3 ag-2: 0; Rev-erbA mod: 1

Results for Cc1nc(NC(=O)c2ccco2)sc1C(=O)Nc1ccc(Br)cc1 ?
NR2E3 ag-1: 7; Neddylation inh: inactive; NR2E3 ag-2: 54; NR2E3 ag conf: 64; GAL4-VP16 luc: 22

Results for Cc1ccc(NS(=O)(=O)c2ccc(NC(=O)C3CC3)cc2)c(C)c1 ?
NR2E3 ag-1: 2; PG9 Ab binder: -1; Neddylation inh: inactive; NR2E3 ag-2: 64; Rev-erbA mod: -5; NR2E3 ag conf: 31; GAL4-VP16 luc: 30

What do the screens show for `O=C(COC(=O)Cc1cccs1)NCc1ccc(F)cc1`?
NR2E3 ag-1: 3; PG9 Ab binder: -2; Neddylation inh: inactive; NR2E3 ag-2: -23; Rev-erbA mod: -2

What do the screens show for `CC(=O)N1CC(C)Sc2ccc(S(=O)(=O)NCCc3ccccc3)cc21` (centres undefined)?
NR2E3 ag-1: 1; PG9 Ab binder: 3; Neddylation inh: inactive; NR2E3 ag-2: 48; Rev-erbA mod: 4

How did C[C@]12CCC(=O)C=C1CCC1C2[C@@H](O)C[C@@]2(C)C1CC[C@]2(O)C(=O)COC(=O)CCC(=O)O (some centres undefined) do in these assays?
Rev-erbA mod: 0

What do the screens show for `CC(C)(C)c1ccc(NC(=S)NCc2cccs2)cc1`?
NR2E3 ag-1: 0; PG9 Ab binder: 0; Neddylation inh: inactive; NR2E3 ag-2: 70; Rev-erbA mod: 0; NR2E3 ag conf: 64; GAL4-VP16 luc: 40

Compound activity: PubChem BioAssay, several laboratories
